Results taken from PMC4010290 (Journal of Agricultural and Food Chemistry, 2014).

What was measured:
BSA = BSA (Bos taurus, UniProt P02769); assay type: binding, bovine; conditions: pH 7.4; TB up to a 50-fold excess
BSA Sudlow site I = conditions: cited from earlier work
BSA Sudlow site II = conditions: cited from earlier work
[1] = biological target: Bovine serum albumin (BSA), Trp134 and Trp213 (Bos taurus, UniProt P02769); assay: Time domain fluorescence lifetime of the two Trp residues of BSA; assay type: binding; conditions: for τ fluorescence lifetime Trp134 / τ fluorescence lifetime Trp213: 25 μM phenolic
In short: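 BSA (3 μM final) mixed with test compound (25 μM) in 0.2 M sodium phosphate with 0.1 M NaCl at pH 3.0, 5.0 or 7.4. Samples vortexed, nitrogen-sparged 20 min, then held 1 h at 22 °C. Time-correlated single-photon counting used 250 nm LED excitation, collecting to 10000 peak counts. Biexponential decay fit gave lifetimes and amplitudes for Trp134 and Trp213.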

[2] = biological target: T1, Bovine serum albumin (BSA) (Bos taurus, UniProt P02769); assay: Induced circular dichroism spectra of BSA; assay type: binding; conditions: 200 μM ligand; 30 μM BSA; pH 7.4
In short: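 BSA at 30 μM in 0.2 M sodium phosphate, pH 7.4, with test compound at 0–200 μM, dissolved from water stocks. CD recorded 355–245 nm in a 1 mm cell under dry nitrogen at 298–301 K. Settings were 12 accumulated scans, 0.5 nm pitch, 1.0 nm bandwidth and 100 nm/min. Buffer spectrum subtracted, and induced CD calculated from sample spectra by the paper's equation.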

[3] = biological target: T1, Bovine serum albumin (BSA); assay: BSA fluorescence quenching; assay type: binding; conditions: for KSV (Stern–Volmer constant, BSA fluorescence quenching): 3 μM BSA, 22 °C

Chain of Bovine serum albumin (BSA), Trp134 and Trp213 (P02769 25-607): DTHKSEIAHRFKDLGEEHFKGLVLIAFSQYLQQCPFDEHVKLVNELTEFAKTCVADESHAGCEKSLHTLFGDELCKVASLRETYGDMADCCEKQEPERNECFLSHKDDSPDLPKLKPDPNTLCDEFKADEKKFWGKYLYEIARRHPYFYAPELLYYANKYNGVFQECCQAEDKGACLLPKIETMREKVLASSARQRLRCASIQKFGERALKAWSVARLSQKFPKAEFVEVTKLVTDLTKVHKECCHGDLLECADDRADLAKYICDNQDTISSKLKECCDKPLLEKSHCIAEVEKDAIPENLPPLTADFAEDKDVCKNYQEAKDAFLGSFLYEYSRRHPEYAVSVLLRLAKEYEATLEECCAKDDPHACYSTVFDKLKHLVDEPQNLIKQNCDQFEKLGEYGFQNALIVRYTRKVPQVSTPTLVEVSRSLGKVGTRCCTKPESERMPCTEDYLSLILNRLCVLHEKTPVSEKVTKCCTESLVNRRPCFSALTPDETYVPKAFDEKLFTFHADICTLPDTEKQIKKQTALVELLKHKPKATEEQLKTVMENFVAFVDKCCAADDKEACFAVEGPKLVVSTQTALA
T1 sequence (P02769 25-607): as above
Chain of BSA (P02769 25-607): as above

SMILES	Inhibition of EGCg binding to BSA (BSA)	Association constant, Sudlow site I (BSA Sudlow site I)	Association constant, Sudlow site II (BSA Sudlow site II)	Change of lifetime of either Trp ([1]; any pH, 25 μM)	τ fluorescence lifetime Trp134 ([1]; pH 3.0) [ns]	τ fluorescence lifetime Trp213 ([1]; pH 3.0) [ns]	τ fluorescence lifetime Trp134 ([1]; pH 5.0) [ns]	τ fluorescence lifetime Trp213 ([1]; pH 5.0) [ns]	τ fluorescence lifetime Trp134 ([1]; pH 7.4) [ns]	τ fluorescence lifetime Trp213 ([1]; pH 7.4) [ns]	Fluctuation of the amplitudes of the induced CD spectra [2] [mdeg]	Apparent affinity for BSA [3]	KSV (Stern–Volmer constant, BSA fluorescence quenching) ([3]; pH 3.0)	KSV (Stern–Volmer constant, BSA fluorescence quenching) ([3]; pH 5.0)	KSV (Stern–Volmer constant, BSA fluorescence quenching) ([3]; pH 7.4)	Reduction of fluorescence lifetime of Trp213 ([1]; pH 7.4 only, 25 μM) [%]
CCCCNC(=O)NS(=O)(=O)c1ccc(C)cc1 [TB, tolbutamide]	did not inhibit	8.7 × 10^4 M^–1	0.81 × 10^4 M^–1													
CCCCC1C(=O)N(c2ccccc2)N(c2ccccc2)C1=O [PB, phenylbutazone]		6.2 × 10^5 M^–1														
Oc1cc(O)c2c(c1)O[C@H](c1cc(O)c(O)c(O)c1)[C@H](O)C2 [EGC, (−)-Epigallocatechin]				did not change the lifetime	5.41	2.15	6.58	3.04	6.54	2.93	~0.2	about 10^3 M^–1	0.30 × 10^4 M^–1	0.23 × 10^4 M^–1	0.64 × 10^4 M^–1	
COC(=O)c1cc(O)c(O)c(O)c1 [MG, methyl gallate]					5.38	2.11	6.49	2.85	6.29	2.06	~0.2		0.85 × 10^4 M^–1	0.81 × 10^4 M^–1	5.4 × 10^4 M^–1	30
